In test [1] the target is T1, human PRODH2 157–515 (Homo sapiens, UniProt Q9UF12).
T1 sequence (Q9UF12 81-439 limits assumed): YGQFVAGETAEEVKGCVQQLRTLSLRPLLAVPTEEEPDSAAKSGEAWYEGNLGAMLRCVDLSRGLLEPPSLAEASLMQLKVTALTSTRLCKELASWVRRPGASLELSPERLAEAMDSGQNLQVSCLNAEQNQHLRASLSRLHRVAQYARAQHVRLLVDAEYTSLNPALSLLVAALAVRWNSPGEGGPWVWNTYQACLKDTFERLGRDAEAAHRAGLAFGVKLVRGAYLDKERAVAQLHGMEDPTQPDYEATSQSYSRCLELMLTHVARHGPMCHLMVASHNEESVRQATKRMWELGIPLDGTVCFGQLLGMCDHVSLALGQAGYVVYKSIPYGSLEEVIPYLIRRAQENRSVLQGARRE
The experiment in a line: Steady-state kinetics with ubiquinone analogues as electron acceptors. The settings on record: for ability to support Hyp turnover as electron acceptor: Triton X-100 included with CoQ4. Type of test: biochemical.

For test [2], the target named is T2, human PRODH2 157–515 (HYPDH) (Homo sapiens, UniProt Q9UF12).
T2 sequence (Q9UF12 81-439 limits assumed): T1 sequence (Q9UF12 81-439 limits assumed)
Briefly: Inhibition studies, standard o-AB assay. Type of test: biochemical. The settings on record: 600 mM Hyp; for IC50: 5 min preincubation, compound up to 5 mM; for inhibition of HYPDH activity: up to 5 mM. A digest of the protocol: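 Purified PRODH2 157–515 at 200 nM in 50 mM HEPES pH 7.5 with 4 mM o-AB and 200 μM CoQ1 as electron acceptor, 25°C. Test compound (up to 5 mM) was preincubated with enzyme for 5 min, then 600 mM Hyp was added. Product–o-AB adduct was followed at 443 nm. Percent activity versus concentration was fit assuming single-site binding to give IC50. Stocks were aqueous, except one in DMSO (3% final).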

For test [3], the target named is T1, human PRODH2 157–515. The experiment in a line: Sulfite reactivity. Type of test: binding. The essentials: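 The flavin spectrum was recorded until absorbance stabilised, and ΔA455 was fit hyperbolically for Kd. For adduct reversibility, a proline-analogue inhibitor (1–5 mM final) was added and incubated for 30 min before the spectrum was re-acquired.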
For a further test, the target named is human PRODH1. The following applies: read-out: Kd for sulfite binding; ref [34], [45]; cited from earlier work.
In the next test the test system is E. coli PutA. The settings on record: ref [43], [45]; cited from earlier work.
For test [4], the system named is PRODH homologue of Saccharomyces cerevisiae. The following applies: ref [43], [45]; cited from earlier work.
In test [5] the target is Helicobacter hepaticus PutA. The settings on record: read-out: Kd for sulfite binding; ref [34], [45]; cited from earlier work.
Test [6] has as its target T1, human PRODH2 157–515. Briefly: Steady-state kinetic analysis with the o-AB assay. Type of test: biochemical. The following applies: for reaction as substrate: tested at 500 mM.
The target in test [7] is T1, human PRODH2 157–515. The experiment in a line: Anaerobic titration with Hyp. The following applies: Kd from anaerobic titration versus Km from o-AB assay. The test is classed as binding.

Molecules are shown by their SMILES. “And” between values parts separate entries of the source, which are not always exact repeats. Equal entries are not always repeated.

The term Ki denotes a measure of affinity in units of concentration, obtained from inhibition or displacement. In turn, `CC1=CC(=O)c2ccccc2C1=O` [Menadione] yielded an inhibitory constant (Ki) at human PRODH2 157–515 [1] of 0.306 ± 0.034 mM. For the same compound, on human PRODH2 157–515 [1] (600 mM Hyp), the “ability to support Hyp turnover as electron acceptor” value (from here on “ability to support Hyp turnover”) is given as “support Hyp turnover”.
As a reminder, the IC50 is the concentration that gives 50% inhibition. The compound `O=C(O)C1CCCO1` (stereo not shown) [THFA, tetrahydrofuroic acid] showed an IC50 in [2] of 1.5 ± 0.1 mM. Besides, at human PRODH2 157–515 [3] (1–5 mM THFA added, 30 min incubation), the “reversal of the sulfite adduct (flavin spectrum)” value is “returned the flavin spectrum to the oxidized state”.
A word on the Kd: it is the concentration at which binding is half-saturated. As to `O=S([O-])[O-].[Na+].[Na+]` [sulfite, sodium sulfite], the Kd at human PRODH1 is 10.4 mM; on human PRODH2 157–515 [3] (read-out: Kd for sulfite binding, 50 μM PRODH2 157–515, 50 mM potassium phosphate pH 7.6, 25 °C, 6 h equilibration) it was 0.064 ± 0.0077 mM; in test [5], 0.4 mM. Also, the sulfite binding entry (in the test on E. coli PutA; in [4]) was “do not bind” in each case. Besides, the “time for the spectrum to reach equilibrium (adduct formation)” value at human PRODH2 157–515 [3] (aerobic, 25 °C) is listed as ~ 6 h.
With `O=C(O)[C@H]1C[C@@H](O)CN1` (relative stereo) [cis-4-OH-D-proline], the “inhibition of HYPDH activity” value in [2] was “did not cause inhibition”. In addition, the reaction as substrate result on human PRODH2 157–515 [6] (200 μM CoQ1) is recorded as “does not react”.
On to `O=C(O)c1cc(O)[nH]n1` [5-OH-1H-pyrazole-3-COOH], for which the IC50 in [2] is 2.9 ± 0.1 mM.
In the case of `COC1=C(OC)C(=O)C(C/C=C(\C)CC/C=C(\C)CC/C=C(\C)CCC=C(C)C)=C(C)C1=O` [CoQ4], at human PRODH2 157–515 [1] (600 mM Hyp), the “ability to support Hyp turnover” value is “inability to use”.
Usually kcat stands for the maximal rate divided by the concentration of active sites. A word on the Km: it is the substrate concentration at which the rate is half of its maximum. As for `COC1=C(OC)C(=O)C(CC=C(C)C)=C(C)C1=O` [CoQ1, Coenzyme Q1], the kcat at human PRODH2 157–515 [1] (0–400 μM ubiquinone analogue, 600 mM Hyp, 50 mM HEPES pH 7.5) was 0.19 ± 0.01 s⁻¹. Further, the Km on human PRODH2 157–515 [1] (0–400 μM ubiquinone analogue, 600 mM Hyp, 50 mM HEPES pH 7.5, 4 mM o-AB, 200 nM PRODH2 157–515) stood at 124 ± 19 µM. In addition, the “ability to support Hyp turnover” value on human PRODH2 157–515 [1] (600 mM Hyp) is “support Hyp turnover”.
Turning to `CC1=C(C)C(=O)C(C)=C(C)C1=O` [Duroquinone], the “ability to support Hyp turnover” value on human PRODH2 157–515 [1] (600 mM Hyp) was “support Hyp turnover”.
On to `O=C(O)[C@@H]1CC[C@@H](O)C1` [(1R, 3R) 3-OH-cyclopentane carboxylic acid], for which the midpoint of inhibition in test [2], the IC50, lay at 2.1 ± 0.1 mM.
As for `O=C(O)[C@@H]1CCCN1` [Pro, L-proline], the “saturation of PRODH2 by substrate” value at human PRODH2 157–515 [6] (up to 750 mM Pro, 200 μM CoQ1) is “unable to saturate”.
For the compound `O=C(O)[C@H]1CC[C@@H](O)C1` [(1S, 3R) 3-OH-cyclopentane carboxylic acid], the “inhibition of HYPDH activity” value in [2] is on record as “did not cause inhibition”; in test [2] (listed as (1S, 3R) 3-OH-cyclopentane-COOH), “did not inhibit”.
Consider `O=C(O)[C@@H]1C[C@@H](O)CN1` [Hyp, trans-4-hydroxy-L-proline], for which, on human PRODH2 157–515 [7], the “fold lower Kd than Km” value is ~ 1600 fold and 1600 fold. Also, at human PRODH2 157–515 [6] (200 μM CoQ1), the “fold difference in kcat/Km (specificity constant), Hyp over Pro” value was 12 fold and ~ 12 fold. Besides, the “fold lower kcat with O2 than with CoQ1 as electron acceptor” value on human PRODH2 157–515 [6] (air saturated buffer versus 200 μM CoQ1) is reported as ~ 100 fold.
Take `COC1=C(OC)C(=O)C(C/C=C(\C)CCC=C(C)C)=C(C)C1=O` [CoQ2]: on human PRODH2 157–515 [1] (600 mM Hyp), the “ability to support Hyp turnover” value is “inability to use”.
Take `O=C(O)C1CC(O)CN1` [trans-4-OH-D-proline]: the “inhibition of HYPDH activity” value in test [2] was “did not cause inhibition”. Also, on human PRODH2 157–515 [6] (200 μM CoQ1), the reaction as substrate entry is “does not react”.

These data come from PMC4377293 (The Biochemical journal, 2015).
